# Results: ChEMBL document CHEMBL4689842, “EUbOPEN Chemogenomics Library wave 1” (2021)
# Where “and” joins values, the source holds several entries; their conditions need not be identical. Equal entries are not always repeated.
# System: HEK-293T
# Assay: Multiplex assay against HEK293T;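 for Population Tubulin-Different-Phenotype (%): share of the cells with healthy nuclei that show this phenotype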
# Assay type: toxicity, cell-based
# Conditions: human
# Method in brief: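 Values for tubulin, mitochondrial-mass and membrane-permeability phenotypes are per cents of cells with healthy nuclei. These cells were identified by CellPathfinder machine-learning gating of live cells that had been stained at seeding with Hoechst33342, BioTracker Green Microtubule Cytoskeleton Dye, MitoTracker Red and Annexin V Alexa Fluor 680 and imaged on a CQ1 microscope at 37°C and 5% CO2 after compound addition. The gating first set Hoechst high-intensity objects apart from normal cells, then split normal cells into healthy, pyknosed or fragmented nuclei, and pyknosed cells into mitotic or apoptotic.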
# [1] = 12 h, 1 µM, compound concentration 1 uM, replicate 1
# [2] = 12 h, 1 µM, compound concentration 1 uM, replicate 2
# [3] = 12 h, 10 µM, compound concentration 10 uM, replicate 1
# [4] = 12 h, 10 µM, compound concentration 10 uM, replicate 2
# [5] = 24 h, 1 µM, compound concentration 1 uM, replicate 1
# [6] = 24 h, 1 µM, compound concentration 1 uM, replicate 2
# [7] = 24 h, 10 µM, compound concentration 10 uM, replicate 1
# [8] = 24 h, 10 µM, compound concentration 10 uM, replicate 2
# [9] = 48 h, 1 µM, compound concentration 1 uM, replicate 1
# [10] = 48 h, 1 µM, compound concentration 1 uM, replicate 2
# [11] = 48 h, 10 µM, compound concentration 10 uM, replicate 1
# [12] = 48 h, 10 µM, compound concentration 10 uM, replicate 2
smiles,measurement,setting,value
CS(=O)(=O)N1CCCC(NC(=O)[C@H](CCC2CCCCC2)NC(=O)c2ccc(CNc3ncnc4c3nnn4-c3ccccc3)cc2)C1 (some centres not stated) [SR-301],Population Apoptotic (%),[1],26% and 51% and 37%
same,Population Fragmented Nuclei (%),[1],13% and 14% and 15%
same,Population Healthy Nuclei (%),[1],22% and 17% and 20%
same,Population Hoechst High Intensity Objects (%),[1],13% and 14%
same,Population Membrane Permeable-Phenotype (%),[1],8% and 3%
same,Population Mitochondria Different-Phenotype (%),[1],85% and 84%
same,Population Mitotic Cells (%),[1],73% and 48% and 62%
same,Population Normal (%),[1],86% and 85%
same,Population Pyknosed Nuclei (%),[1],64% and 67%
same,Population Tubulin-Different-Phenotype (%),[1],46% and 57% and 55%
same,Total Cell Count,[1],584 and 339 and 397
same,Population Apoptotic (%),[2],20% and 16% and 18%
same,Population Fragmented Nuclei (%),[2],5% and 8% and 4%
same,Population Healthy Nuclei (%),[2],41% and 36% and 50%
same,Population Membrane Permeable-Phenotype (%),[2],4% and 1% and 5%
same,Population Mitochondria Different-Phenotype (%),[2],41% and 30%
same,Population Mitotic Cells (%),[2],79% and 83% and 81%
same,Population Normal (%),[2],94% and 98% and 96%
same,Population Pyknosed Nuclei (%),[2],53% and 55% and 45%
same,Population Tubulin-Different-Phenotype (%),[2],43% and 26% and 29%
same,Total Cell Count,[2],247 and 189 and 243
same,Population Apoptotic (%),[3],68% and 73%
same,Population Fragmented Nuclei (%),[3],20% and 14% and 21%
same,Population Healthy Nuclei (%),[3],6% and 12% and 9%
same,Population Hoechst High Intensity Objects (%),[3],17%
same,Population Membrane Permeable-Phenotype (%),[3],10%
same,Population Mitochondria Different-Phenotype (%),[3],76% and 85% and 86%
same,Population Mitotic Cells (%),[3],31% and 26%
same,Population Normal (%),[3],82%
same,Population Pyknosed Nuclei (%),[3],73% and 68%
same,Population Tubulin-Different-Phenotype (%),[3],71% and 66%
same,Total Cell Count,[3],404 and 541 and 467
same,Population Apoptotic (%),[4],51% and 84% and 91%
same,Population Fragmented Nuclei (%),[4],9% and 13% and 19%
same,Population Healthy Nuclei (%),[4],28% and 26% and 20%
same,Population Hoechst High Intensity Objects (%),[4],8% and 13% and 20%
same,Population Mitochondria Different-Phenotype (%),[4],43% and 78% and 82%
same,Population Normal (%),[4],92% and 86% and 79%
same,Population Pyknosed Nuclei (%),[4],61% and 60%
same,Population Tubulin-Different-Phenotype (%),[4],43% and 40% and 57%
same,Total Cell Count,[4],225 and 185 and 216
same,Population Apoptotic (%),[5],26% and 40% and 55%
same,Population Fragmented Nuclei (%),[5],18% and 19%
same,Population Healthy Nuclei (%),[5],19% and 18% and 14%
same,Population Hoechst High Intensity Objects (%),[5],19% and 18% and 16%
same,Population Membrane Permeable-Phenotype (%),[5],6% and 5% and 2%
same,Population Mitochondria Different-Phenotype (%),[5],72% and 77% and 78%
same,Population Mitotic Cells (%),[5],73% and 60% and 44%
same,Population Normal (%),[5],80% and 81% and 83%
same,Population Pyknosed Nuclei (%),[5],61% and 62% and 66%
same,Population Tubulin-Different-Phenotype (%),[5],48% and 57% and 65%
same,Total Cell Count,[5],594 and 385 and 349
same,Population Apoptotic (%),[6],29% and 24%
same,Population Fragmented Nuclei (%),[6],3% and 2% and 6%
same,Population Healthy Nuclei (%),[6],64% and 67% and 57%
same,Population Hoechst High Intensity Objects (%),[6],3% and 2%
same,Population Membrane Permeable-Phenotype (%),[6],3% and 4%
same,Population Mitochondria Different-Phenotype (%),[6],41% and 43% and 33%
same,Population Mitotic Cells (%),[6],70% and 75%
same,Population Normal (%),[6],96% and 97%
same,Population Pyknosed Nuclei (%),[6],32% and 30% and 36%
same,Population Tubulin-Different-Phenotype (%),[6],52% and 36% and 34%
same,Total Cell Count,[6],298 and 240 and 293
same,Population Apoptotic (%),[7],81% and 77% and 85%
same,Population Fragmented Nuclei (%),[7],28% and 20% and 26%
same,Population Healthy Nuclei (%),[7],3% and 5%
same,Population Hoechst High Intensity Objects (%),[7],19% and 18% and 20%
same,Population Membrane Permeable-Phenotype (%),[7],8% and 9% and 0%
same,Population Mitochondria Different-Phenotype (%),[7],58% and 77% and 81%
same,Population Mitotic Cells (%),[7],18% and 22% and 14%
same,Population Normal (%),[7],80% and 81% and 79%
same,Population Pyknosed Nuclei (%),[7],68% and 74% and 69%
same,Population Tubulin-Different-Phenotype (%),[7],33% and 54%
same,Total Cell Count,[7],495 and 531 and 410
same,Population Apoptotic (%),[8],96% and 55% and 93%
same,Population Fragmented Nuclei (%),[8],15% and 11%
same,Population Healthy Nuclei (%),[8],36% and 42% and 39%
same,Population Hoechst High Intensity Objects (%),[8],17% and 10% and 14%
same,Population Membrane Permeable-Phenotype (%),[8],7% and 5% and 11%
same,Population Mitochondria Different-Phenotype (%),[8],95% and 51% and 90%
same,Population Normal (%),[8],82% and 89% and 85%
same,Population Pyknosed Nuclei (%),[8],48% and 45%
same,Population Tubulin-Different-Phenotype (%),[8],46% and 47% and 74%
same,Total Cell Count,[8],210 and 253 and 187
same,Population Apoptotic (%),[9],23% and 35% and 54%
same,Population Fragmented Nuclei (%),[9],21% and 28% and 19%
same,Population Healthy Nuclei (%),[9],17% and 11% and 15%
same,Population Hoechst High Intensity Objects (%),[9],22% and 24%
same,Population Membrane Permeable-Phenotype (%),[9],4% and 5%
same,Population Mitochondria Different-Phenotype (%),[9],54% and 70% and 71%
same,Population Mitotic Cells (%),[9],77% and 64% and 45%
same,Population Normal (%),[9],77% and 75%
same,Population Pyknosed Nuclei (%),[9],60% and 64%
same,Population Tubulin-Different-Phenotype (%),[9],39% and 52%
same,Total Cell Count,[9],604 and 398 and 345
same,Population Apoptotic (%),[10],20% and 12%
same,Population Fragmented Nuclei (%),[10],4% and 3%
same,Population Healthy Nuclei (%),[10],82% and 80% and 81%
same,Population Hoechst High Intensity Objects (%),[10],4% and 3%
same,Population Membrane Permeable-Phenotype (%),[10],3% and 1%
same,Population Mitochondria Different-Phenotype (%),[10],17% and 20% and 18%
same,Population Mitotic Cells (%),[10],76% and 79% and 87%
same,Population Normal (%),[10],95% and 96%
same,Population Pyknosed Nuclei (%),[10],12% and 15%
same,Population Tubulin-Different-Phenotype (%),[10],41% and 35% and 33%
same,Total Cell Count,[10],527 and 453 and 385
same,Population Apoptotic (%),[11],90% and 84% and 81%
same,Population Fragmented Nuclei (%),[11],37% and 29% and 32%
same,Population Healthy Nuclei (%),[11],2% and 3%
same,Population Hoechst High Intensity Objects (%),[11],22% and 20% and 23%
same,Population Membrane Permeable-Phenotype (%),[11],14% and 11%
same,Population Mitochondria Different-Phenotype (%),[11],71% and 57% and 77%
same,Population Mitotic Cells (%),[11],9% and 15% and 18%
same,Population Normal (%),[11],77% and 79% and 76%
same,Population Pyknosed Nuclei (%),[11],60% and 67% and 64%
same,Population Tubulin-Different-Phenotype (%),[11],28% and 64% and 55%
same,Total Cell Count,[11],401 and 536 and 484
same,Population Apoptotic (%),[12],92% and 82% and 60%
same,Population Fragmented Nuclei (%),[12],15% and 17% and 12%
same,Population Healthy Nuclei (%),[12],52% and 54% and 64%
same,Population Hoechst High Intensity Objects (%),[12],16% and 12% and 11%
same,Population Membrane Permeable-Phenotype (%),[12],4% and 6%
same,Population Mitochondria Different-Phenotype (%),[12],95% and 91% and 32%
same,Population Normal (%),[12],83% and 87% and 88%
same,Population Pyknosed Nuclei (%),[12],32% and 27% and 23%
same,Population Tubulin-Different-Phenotype (%),[12],46% and 86% and 45%
same,Total Cell Count,[12],209 and 191 and 306
